# Measured values: ChEMBL document CHEMBL1140100, “Flexible cyclic ethers/polyethers as novel P2-ligands for HIV-1 protease inhibitors: design, synthesis, biological evaluation, and protein-ligand X-ray studies” (J Med Chem, 2008)
# Assays:
# [1] = test system: Human immunodeficiency virus 1; assay: Antiviral activity against multidrug-resistant HIV1 with protease L10I, K14R, R41K, M46L, I54V, L63P, A71V, V82A, L90M, I93L mutation in phytohemagglutininin-activated PBMC assessed as inhibition of p24Gag protein production; format: functional, organism-based
# Outline: (§1)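 Clinical HIV-1 isolates (ERS104pre as wild-type reference; multidrug-resistant isolates with the listed protease substitutions relative to consensus type B) were tested in phytohemagglutinin-activated human peripheral blood mononuclear cells. The endpoint was inhibition of p24Gag protein production, and IC50 was determined in triplicate.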
# [2] = test system: Human immunodeficiency virus 1; assay: Antiviral activity against multidrug-resistant HIV1 with protease L10I, V11I, T12E, I15V, L19I, R41K, M46L, L63P, A71T, V82A, L90M mutation in phytohemagglutininin-activated PBMC assessed as inhibition of p24G protein production; format: functional, organism-based; outline: as §1
# [3] = test system: Human immunodeficiency virus 1; assay: Antiviral activity against multidrug-resistant HIV1/A with protease mutation in phytohemagglutininin-activated PBMC assessed as inhibition of p24G protein production; format: functional, organism-based
# [4] = test system: Human immunodeficiency virus 1; assay: Antiviral activity against HIV1 ERS104 with protease L63P mutation in phytohemagglutininin-activated PBMC assessed as inhibition of p24G protein production; format: functional, organism-based; outline: as §1
# [5] = test system: Human immunodeficiency virus 1; assay: Antiviral activity against multidrug-resistant HIV1/C with protease mutation in phytohemagglutininin-activated PBMC assessed as inhibition of p24G protein production; format: functional, organism-based
# [6] = test system: Human immunodeficiency virus 1; assay: Antiviral activity against multidrug-resistant HIV1 with protease L10I, L24I, I33F, E35D, M36I, N37S, M46L, I54V, R57K, I62V, L63P, A71V, G73S, V82A mutation in phytohemagglutininin-activated PBMC assessed as inhibition of p24G protein production; format: functional, organism-based; outline: as §1
# [7] = test system: Human immunodeficiency virus 1; assay: Antiviral activity against multidrug-resistant HIV1 with protease L10I, K14R, L33I, M36I, M46I, F53I, K55R, I62V, L63P, A71V, G73S, V82A, L90M, I93L mutation in phytohemagglutininin-activated PBMC assessed as inhibition of p24G protein production; format: functional, organism-based; outline: as §1
# [8] = test system: Human immunodeficiency virus 1; assay: Antiviral activity against multidrug-resistant HIV1 with protease L10I, K43T, M46L, I54V, L63P, A71V, V82A, L90M, Q92K mutation in phytohemagglutininin-activated PBMC assessed as inhibition of p24G protein production; format: functional, organism-based; outline: as §1
# [9] = test system: Human immunodeficiency virus 1; assay: Antiviral activity against HIV1 LAI in human MT2 cells assessed as inhibition of virus-induced cytopathic effect; format: functional, organism-based; conditions: Human immunodeficiency virus 1, LAI
# Protease = Protease (Human immunodeficiency virus 1, UniProt Q9YQ12); assay: Inhibition of HIV1 protease
# Protease, sequence (Q9YQ12 whole entry): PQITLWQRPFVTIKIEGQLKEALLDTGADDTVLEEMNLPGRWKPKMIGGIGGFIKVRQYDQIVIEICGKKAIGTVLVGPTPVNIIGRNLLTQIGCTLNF
# [10] = read-out: ID50 (the source's name)
smiles,measurement,setting,value
CC(C)CN(C[C@@H](O)[C@H](Cc1ccccc1)NC(=O)O[C@H]1CCOC1)S(=O)(=O)c1ccc(N)cc1,IC50,[1],290 nM
same,IC50,[2],340 nM
same,IC50,[3],100 nM
same,IC50,[4],33 nM
same,IC50,[5],230 nM
same,IC50,[6],430 nM
same,IC50,[7],320 nM
same,IC50,[8],300 nM
CC(C)CN(C[C@@H](O)[C@H](Cc1ccccc1)NC(=O)O[C@H]1CO[C@H]2OCC[C@H]21)S(=O)(=O)c1ccc(N)cc1,IC50,[1],4 nM
same,IC50,[3],3 nM
same,IC50,[9]; [10],1.6 nM
same,IC50,[4],3.5 nM
same,IC50,[7],26 nM
COc1ccc(S(=O)(=O)N(CC(C)C)C[C@@H](O)[C@H](Cc2ccccc2)NC(=O)OC2COCCS(=O)(=O)CCOC2)cc1,Ki,Protease,1.9 nM
same,IC50,[9]; read-out: IC50,> 1000 nM
COc1ccc(S(=O)(=O)N(CC(C)C)C[C@@H](O)[C@H](Cc2ccccc2)NC(=O)OC2COCCN(C)CCOC2)cc1,Ki,Protease,19 nM
same,IC50,[9]; read-out: IC50,> 1000 nM
COc1ccc(S(=O)(=O)N(CC(C)C)C[C@@H](O)[C@H](Cc2ccccc2)NC(=O)O[C@H]2CCCOCOC2)cc1,Ki,Protease,0.15 nM
COc1ccc(S(=O)(=O)N(CC(C)C)C[C@@H](O)[C@H](Cc2ccccc2)NC(=O)O[C@H]2CO[C@H]3OCC[C@H]32)cc1,IC50,[9]; [10],1.2 nM
COc1ccc(S(=O)(=O)N(CC(C)C)C[C@@H](O)[C@H](Cc2ccccc2)NC(=O)O[C@@H]2CCOCOC2)cc1,IC50,[1],220 nM
same,IC50,[2],360 nM
same,IC50,[3],20 nM
same,IC50,[9]; read-out: IC50,4.9 nM
same,IC50,[4],20 nM
same,IC50,[5],210 nM
same,IC50,[6],500 nM
same,IC50,[7],340 nM
same,IC50,[8],250 nM
COc1ccc(S(=O)(=O)N(CC(C)C)C[C@@H](O)[C@H](Cc2ccccc2)NC(=O)OC2CCCCCC2)cc1,Ki,Protease,27 nM
COc1ccc(S(=O)(=O)N(CC(C)C)C[C@@H](O)[C@H](Cc2ccccc2)NC(=O)OC2COCCOCCOC2)cc1,Ki,Protease,16 nM
COc1ccc(S(=O)(=O)N(CC(C)C)C[C@@H](O)[C@H](Cc2ccccc2)NC(=O)O[C@@H]2CCCCOC2)cc1,Ki,Protease,0.81 nM
COc1ccc(S(=O)(=O)N(CC(C)C)C[C@@H](O)[C@H](Cc2ccccc2)NC(=O)O[C@H]2CCCOCC2)cc1,Ki,Protease,0.74 nM
COc1ccc(S(=O)(=O)N(CC(C)C)C[C@@H](O)[C@H](Cc2ccccc2)NC(=O)OC2COCCOCOCCOC2)cc1,Ki,Protease,6.3 nM
same,IC50,[9]; read-out: IC50,> 1000 nM
COc1ccc(S(=O)(=O)N(CC(C)C)C[C@@H](O)[C@H](Cc2ccccc2)NC(=O)OC2COCCOCCOCCOC2)cc1,Ki,Protease,33 nM
COc1ccc(S(=O)(=O)N(CC(C)C)C[C@@H](O)[C@H](Cc2ccccc2)NC(=O)O[C@@H]2CCCOCOC2)cc1,Ki,Protease,0.16 nM
COc1ccc(S(=O)(=O)N(CC(C)C)C[C@@H](O)[C@H](Cc2ccccc2)NC(=O)O[C@H]2CCOCOC2)cc1,Ki,Protease,0.16 nM
same,IC50,[9]; read-out: IC50,30 nM
COc1ccc(S(=O)(=O)N(CC(C)C)C[C@@H](O)[C@H](Cc2ccccc2)NC(=O)OC2COCOC2)cc1,IC50,[1],64 nM
same,IC50,[2],300 nM
same,IC50,[3],13 nM
same,Ki,Protease,0.041 nM
same,IC50,[9]; read-out: IC50,3.4 nM
same,IC50,[4],6 nM
same,IC50,[5],160 nM
same,IC50,[6],330 nM
same,IC50,[7],230 nM
same,IC50,[8],110 nM
CC(C)(C)NC(=O)[C@@H]1CN(Cc2cccnc2)CCN1C[C@@H](O)C[C@@H](Cc1ccccc1)C(=O)N[C@H]1c2ccccc2C[C@H]1O,IC50,[1],> 1000 nM
same,IC50,[2],290 nM
same,IC50,[3],> 1000 nM
same,IC50,[4],26 nM
same,IC50,[5],> 1000 nM
same,IC50,[6],> 1000 nM
same,IC50,[7],> 1000 nM
same,IC50,[8],> 1000 nM
CC(C)c1nc(CN(C)C(=O)N[C@H](C(=O)N[C@@H](Cc2ccccc2)C[C@H](O)[C@H](Cc2ccccc2)NC(=O)OCc2cncs2)C(C)C)cs1 [RITONAVIR],IC50,[1],> 1000 nM
same,IC50,[2],> 1000 nM
same,IC50,[3],> 1000 nM
same,IC50,[4],34 nM
same,IC50,[5],> 1000 nM
same,IC50,[6],> 1000 nM
same,IC50,[7],> 1000 nM
same,IC50,[8],> 1000 nM
